The record followed here is ChEMBL document CHEMBL1121663, “(Acylaryloxy)acetic acid diuretics. 3. 2,3-Dihydro-5-acyl-2-benzofurancarboxylic acids, a new class of uricosuric diuretics” (1981).

In test [1] the test system is Canis familiaris. In words: Compound was tested for diuretic activity in dogs at 5 mg/kg dose after intravenous administration, activity is expressed as urine volume; 1/6. Type of test: functional, Canis lupus familiaris.
Test [2] concerns Canis familiaris. In words: Compound was tested for diuretic activity in dogs at 5 mg/kg dose after intravenous administration measured as microequivalent of Cl-/minute; 12/586 (Control/Drug treated). Type of test: functional, Canis lupus familiaris, Urine. The method in brief: (§1)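 Intravenous dog clearance study. A priming iv injection of 1.5 mL/kg isoosmotic pH 7.4 phosphate buffer (20 mg PO4/kg) was given first. This was followed by infusion of 3 mL/min pH 7.4 buffer containing 4% mannitol (6.9 mg PO4/min) throughout the experiment. Urinary Na+, K+ and Cl- were measured by standard methods. Each value is the mean of the two highest consecutive 15-min collections.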

In test [3] the test system is Canis familiaris. Put plainly: Compound was tested for diuretic activity in dogs at 5 mg/kg dose after intravenous administration measured as microequivalent of K+/minute; 4/54 (Control/Drug treated). Type of test: functional, Canis lupus familiaris, Urine. The method in brief: as §1
In test [4] the test system is Rattus norvegicus. Put plainly: Natriuretic activity in rats at 27 mg/kg of dosage; mequiv of Na. Type of test: functional. The method in brief: (§2)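 Rats housed three per metabolism cage received placebo vehicle or compound as a suspension in a final volume of 5.0 mL orally, with placebo groups run concurrently. Urine was collected over 0–5 h and analysed for Na+, K+ and Cl− by standard methods. Values are mequiv per cage, given as geometric means of three cages per dose level.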

The subject of test [5] is Rattus norvegicus. In words: Natriuretic activity in rats at 3 mg/kg of dosage; mequiv of Na. Type of test: functional. The method in brief:
as §2

Test [6] has as its system Rattus norvegicus. Put plainly: Natriuretic activity in rats at 81 mg/kg of dosage; mequiv of Na. Type of test: functional. In outline:
as §2

In test [7] the test system is Rattus norvegicus. In words: Natriuretic activity in rats at 9 mg/kg of dosage; mequiv of Na. Type of test: functional. The method in brief:
as §2

The nature of test [8]: Compound was tested for natriuretic activity in chimpanzee at 5 mg/kg dose activity is measured as ratio of clearance of urate / […]; Curate/Cinulin. Type of test: functional. The method in brief: (§3)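 Inulin iv gave GFR; urate and inulin clearances and Na+, K+, Cl- excretion were measured by AutoAnalyzer. Controls were three 20-min periods; compound was given orally in aqueous solution via nasal catheter. Response was the mean of eight 15-20 min periods, reported as treatment minus control from single experiments.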

Test [9] deals with Pan troglodytes. In words: Compound was tested for natriuretic activity in chimpanzee at 5 mg/kg dose activity is measured as microequivalent of Na+/m; muequiv of Na+/minute. Type of test: functional. The method in brief:
as §3

In test [10] the test system is Canis familiaris. Put plainly: Compound was tested for diuretic activity in dogs at 5 mg/kg dose after oral administration measured as microequivalent of Cl-/minute. Type of test: functional, Canis lupus familiaris, Urine. The method in brief:
(§4)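 Oral dog test: water loading (250 mL po, then 500 mL 1 h later). One hour later bladders were emptied by catheter and compound or placebo given in gelatin capsules. Dogs were kept in metabolism cages. Voided urine plus catheterized bladder urine was pooled at 5 h, and Na+, K+ and Cl- were measured by standard methods. Geometric means are reported.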

Test [11] deals with Canis familiaris. Put plainly: Compound was tested for diuretic activity in dogs at 5 mg/kg dose after oral administration measured as microequivalent of K+/minute. Type of test: functional, Canis lupus familiaris, Urine. The method in brief:
as §4

The subject of test [12] is Canis familiaris. In words: Compound was tested for diuretic activity in dogs at 5 mg/kg dose after oral administration measured as microequivalent of Na+/minute. Type of test: functional, Canis lupus familiaris, Urine. In outline: as §4
Test [13] concerns Canis familiaris. In words: Compound was tested for diuretic activity in dogs at 5 mg/kg dose after intravenous administration measured as microequivalent of Na+/minute; 52/264 (Control/Drug treated). Type of test: functional, Canis lupus familiaris, Urine.
For test [14], the system named is Canis familiaris. Put plainly: Compound was tested for diuretic activity in dogs at 5 mg/kg dose after intravenous administration measured as microequivalent of Cl-/minute; 16/271 (Control/Drug treated). Type of test: functional, Canis lupus familiaris, Urine. In outline:
as §1

For test [15], the system named is Canis familiaris. In words: Compound was tested for diuretic activity in dogs at 5 mg/kg dose after intravenous administration measured as microequivalent of K+/minute; 6/18 (Control/Drug treated). Type of test: functional, Canis lupus familiaris, Urine. The method in brief:
as §1

Test [16] relates to Canis familiaris. In words: Diuretic activity in dogs following 5 mg/kg oral administration.

`O=C(O)C1Cc2cc(C(O)c3cccs3)c(Cl)c(Cl)c2O1` (stereo not given) had a Urine volume in test [1] of 1 mL/min. The Cl- excretion in test [2] came out at 586 µequiv/min. In addition, the K+ excretion in test [3] was determined as 54 µequiv/min. Also, the Oral activity worked out at 80 in test [4]; 25 in test [5]; 180 in test [6]; 40 in [7]; 550 in test [9]. For the same compound, the Ratio in [8] came to 0.15.
As to `O=C(O)C1Cc2cc(S(=O)(=O)c3cccs3)c(Cl)c(Cl)c2O1` (stereo not given), the Oral activity in [10] turned out to be 9.1; in [11], 1.4; in test [12], 7.6; in [4], 44; in [5], 10; in [6], 65. Further, the Oral activity in test [7] is 19. The Na+ excretion in test [13] is 264 µequiv/min. Moreover, the Cl- excretion in test [14] came to 271 µequiv/min. In addition, the K+ excretion in [15] amounted to 18 µequiv/min. The Urine volume in test [16] came to 246 mL.
